The test system of test [1] is Nucleic Acid. The test can be described thus: Binding affinity to hairpin fluorescent labeled oligonucleotide F10T duplex DNA assessed as change in melting temperature at 1 uM after 30 secs by FRET assay.
Test [2] has as its system Nucleic Acid. Nature of the test: Binding affinity to human fluorescent labeled oligonucleotide F21T telomeric G-quadruplex DNA assessed as change in melting temperature at 1 uM after 30 secs by FRET assay. The class given is nucleic-acid assay.
In test [3] the target is Nucleic Acid. The test can be described thus: Binding affinity to human biotinylated telomeric HTG21 G-quadruplex DNA assessed as equilibrium dissociation constant by SPR assay. The class given is nucleic-acid assay. In outline: (§1)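 Biotinylated HTG21 (d(GGG[TTAGGG]3)) or duplex DNA was folded in 50 mM Tris-HCl pH 7.2 with 100 mM KCl. About 1000 RU was captured on flow cells 1 and 2, with the third cell as blank. Six ligand concentrations from 0.15625 µM upward were injected for 150 s association and 300 s dissociation at 25 °C. KD came from global Langmuir fitting of the kinetics.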
(In general: SPR reads the build-up and loss of mass on a sensor chip optically.)

For test [4], the target named is Telomerase reverse transcriptase (Homo sapiens, UniProt O14746). The test can be described thus: Inhibition of human telomerase in cell free system after 1 min by TRAP-LIG assay. As to conditions: in the assay text read “after 20 mins” for “after 1 min”. The method, boiled down:
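TRAP-LIG used 500 ng protein extract from exponentially growing MCF-7 cells to extend 0.1 µg TS primer. The buffer was 20 mM Tris-HCl pH 8.3, 68 mM KCl, 1.5 mM MgCl2, 1 mM EGTA and 0.05% Tween 20, with 125 µM dNTPs and BSA, plus ligand at various concentrations or none. After 20 min elongation and purification, products were amplified with ACX/TS primers and Taq for 35 cycles (94 °C 30 s, 61 °C 1 min, 72 °C 1 min).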

The test system of test [5] is Nucleic Acid. Nature of the test: Binding affinity to human fluorescent labeled oligonucleotide F21T telomeric G-quadruplex DNA assessed as change in melting temperature at 1 uM by FRET assay in presence of duplex DNA competitor ds26. It is filed as nucleic-acid assay.
In test [6] the test system is Nucleic Acid. Nature of the test: Binding affinity to human telomeric HTG21 G-quadruplex DNA after 6 hrs in presence of K+ ions by CD spectroscopy. It is filed as nucleic-acid assay. The method, boiled down: (§2)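 HTG21 in 10 mM Tris-HCl pH 7.2 with 100 mM KCl was titrated with ligand at 0–5 mol equiv. Samples were heated to 95 °C, cooled slowly to room temperature and held at 4 °C for at least 6 h. CD was scanned at 230–450 nm in a 4 mm quartz cuvette with 1 nm bandwidth, 1 nm steps and 0.5 s per point.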

The test system of test [7] is Nucleic Acid. Nature of the test: Binding affinity to human biotinylated duplex DNA assessed as equilibrium dissociation constant upto 10 to 20 uM by SPR assay. It is filed as nucleic-acid assay. The method, boiled down: as §1
The subject of test [8] is HL-60. Nature of the test: Induction of senescence in human HL60 cells assessed as beta galactosidase activity at 1.25 uM measured every 4 days for 16 days. It is filed as functional, cell-based. In outline:
(§3)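 After 16 days of long-term HL60 culture with ligand renewed every 4 days (1.25 µM shown, versus 0.1% DMSO), cells were fixed in 2% formaldehyde/0.2% glutaraldehyde for 15 min at room temperature. They were washed with PBS and stained overnight at 37 °C with X-gal (1 mg/mL). SA-β-Gal and enlarged or flattened morphology were scored by optical microscopy.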

Test [9] has as its system HL-60. Nature of the test: Cytotoxicity against human HL60 cells assessed as decrease in population doubling at 2.5 uM after 8 days. It is filed as functional, cell-based.
Test [10] has as its system Nucleic Acid. Nature of the test: Binding affinity to G4 site of human oligonucleotide telomeric HT6 G-quadruplex DNA by NMR spectroscopy. The class given is nucleic-acid assay. In outline:
(§4)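 1H NMR titration at 400 MHz and 25 °C of 0.5 mM [d(TTAGGG)]4 in 90% H2O/10% D2O with 25 mM potassium phosphate (pH 7.0) and 150 mM KCl. Ligand:quadruplex ratios were 0, 0.25, 0.5, 1 and 2. Water was suppressed by Watergate. Shifts and broadening of DNA signals were followed. The oligonucleotide was HPLC-purified.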

The test system of test [11] is HL-60. Nature of the test: Induction of telomere shortening in human HL60 cells at 0.625 uM after 16 days by telomeric restriction fragment length assay. It is filed as functional, cell-based. In outline:
(§5)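 HL60 cells were treated with ligand (0.625 or 1.25 µM) or 0.1% DMSO for 16 days. Genomic DNA was digested with HinfI/RsaI and run on a 0.8% agarose gel, then blotted to nylon and fixed at 120 °C for 20 min. The blot was hybridized with a DIG-labeled telomeric probe, bound with anti-DIG-alkaline phosphatase and detected by chemiluminescence.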

Test [12] has as its system HL-60. Nature of the test: Growth inhibition of human HL60 cells assessed as decrease in population doubling at 0.625 uM after 16 days. It is filed as functional, cell-based.
Test [13] concerns Nucleic Acid. The test can be described thus: Binding affinity to A3 site of human oligonucleotide telomeric HT6 G-quadruplex DNA by NMR spectroscopy. It is filed as nucleic-acid assay. In outline: as §4
Test [14] has as its system HL-60. The test can be described thus: Growth inhibition of human HL60 cells assessed as decrease in population doubling at 1.25 uM after 12 days. The class given is functional, cell-based.
The test system of test [15] is HL-60. Nature of the test: Induction of senescence in human HL60 cells assessed flattened cells measured every 4 days for 16 days by optical microscopy. The class given is functional, cell-based. In outline:
as §3

For test [16], the system named is HL-60. Nature of the test: Cytotoxicity against human HL60 cells assessed as cell viability after 48 hrs by MTT assay. The class given is functional, cell-based. The following applies: HL-60, 48 h. In outline: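 HL60 cells were seeded at 1.0 × 10³ per well and exposed to a range of compound concentrations for 48 h at 37 °C in 5% CO2. MTT (5 mg/mL) was added for 4 h, formazan was dissolved in DMSO and OD was read at 570 nm. Each dose was run in triplicate, and IC50 was taken from mean OD versus concentration curves.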

The subject of test [17] is HL-60. The test can be described thus: Induction of senescence in human HL60 cells assessed enlarged cells measured every 4 days for 16 days by optical microscopy. The class given is functional, cell-based. The method, boiled down:
as §3

Test [18] relates to HL-60. Nature of the test: Induction of telomere shortening in human HL60 cells at 1.25 uM after 16 days by telomeric restriction fragment length assay. It is filed as functional. The method, boiled down: as §5
The subject of test [19] is Nucleic Acid. Nature of the test: Binding affinity to human telomeric HTG21 G-quadruplex DNA after 6 hrs by CD spectroscopy. The class given is nucleic-acid assay. In outline: as §2
The test system of test [20] is Nucleic Acid. Nature of the test: Binding affinity to human oligonucleotide telomeric HT6 G-quadruplex DNA by NMR spectroscopy. It is filed as nucleic-acid assay. In outline: as §4
Test [21] has as its system HL-60. Nature of the test: Growth inhibition of human HL60 cells assessed as decrease in population doubling at 2.5 uM after 12 days. It is filed as functional, cell-based.
Test [22] has as its system Nucleic Acid. The test can be described thus: Binding affinity to human oligonucleotide telomeric HT6 G-quadruplex DNA at 0.5:1 ligand to quadruplex ratio by NMR spectroscopy. The class given is nucleic-acid assay. In outline: as §4

Calls of active or inactive are those of the source. No cut-off for these calls is given here.

A word on the ΔTm: it is the shift of the melting midpoint relative to a reference. The Kd is the concentration at which binding is half-saturated. One may read the IC50 as the point on the concentration scale where inhibition reaches its midpoint.

Sequence of Telomerase reverse transcriptase (O14746 whole entry): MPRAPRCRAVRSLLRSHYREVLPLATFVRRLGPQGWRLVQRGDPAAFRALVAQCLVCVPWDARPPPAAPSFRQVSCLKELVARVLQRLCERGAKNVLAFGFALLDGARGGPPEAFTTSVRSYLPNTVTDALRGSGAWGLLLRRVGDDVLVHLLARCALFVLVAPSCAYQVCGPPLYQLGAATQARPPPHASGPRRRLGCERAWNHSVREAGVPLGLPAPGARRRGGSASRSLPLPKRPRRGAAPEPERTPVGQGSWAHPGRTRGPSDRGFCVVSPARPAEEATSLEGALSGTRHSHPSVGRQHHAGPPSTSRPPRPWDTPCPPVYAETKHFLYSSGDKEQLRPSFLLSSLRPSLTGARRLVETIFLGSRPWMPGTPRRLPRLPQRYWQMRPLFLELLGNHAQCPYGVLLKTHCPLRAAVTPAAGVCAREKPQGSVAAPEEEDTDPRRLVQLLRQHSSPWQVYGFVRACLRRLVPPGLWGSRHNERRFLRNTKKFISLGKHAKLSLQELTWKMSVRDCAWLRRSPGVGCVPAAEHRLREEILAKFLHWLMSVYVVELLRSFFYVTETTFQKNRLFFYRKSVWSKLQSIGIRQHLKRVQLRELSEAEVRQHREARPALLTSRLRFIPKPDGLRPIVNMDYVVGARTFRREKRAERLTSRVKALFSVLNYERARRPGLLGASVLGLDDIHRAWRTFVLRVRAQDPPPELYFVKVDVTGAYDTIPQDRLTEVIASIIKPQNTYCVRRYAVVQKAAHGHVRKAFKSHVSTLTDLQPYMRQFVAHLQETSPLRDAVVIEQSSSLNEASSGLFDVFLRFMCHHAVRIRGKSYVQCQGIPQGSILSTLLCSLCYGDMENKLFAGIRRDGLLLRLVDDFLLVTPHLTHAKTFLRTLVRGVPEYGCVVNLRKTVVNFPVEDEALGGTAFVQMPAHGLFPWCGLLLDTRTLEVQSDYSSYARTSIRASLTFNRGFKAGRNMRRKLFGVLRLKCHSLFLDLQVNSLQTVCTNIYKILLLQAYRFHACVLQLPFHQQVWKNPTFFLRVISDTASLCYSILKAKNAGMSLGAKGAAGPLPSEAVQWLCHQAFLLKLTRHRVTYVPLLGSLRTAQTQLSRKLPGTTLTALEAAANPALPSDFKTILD

As for `CN(C)CCCNc1nc(-c2ccc(Cl)cc2NC(=O)CCN2CCCCC2)nc2ccccc12`, the ΔTm was determined as 0.2 °C with Nucleic Acid [1] and 11.8 °C with Nucleic Acid [2].
Turning to `CN(C)CCCNc1nc(-c2ccc(Cl)cc2N)nc2ccccc12`, the values for the ΔTm in the test on Nucleic Acid [1] and with Nucleic Acid [2] were 0.3 °C and 0.7 °C, respectively.
Regarding `CN(C)CCCNc1nc(-c2ccc(Cl)cc2NC(=O)CN2CCN(C)CC2)nc2ccccc12`, the ΔTm with Nucleic Acid [1] was determined as 0.3 °C; in the test with Nucleic Acid [2], 10.1 °C. Besides, the Kd on Nucleic Acid [3] came to 2.11 µM. In [4], this compound came in with an IC50 of 29.3 µM. The result with Nucleic Acid [5] and in the test with Nucleic Acid [6] was Active. Further, the outcome in the test with Nucleic Acid [7] was inactive.
In the case of `CN(C)CCCNc1nc(-c2ccc(Cl)cc2NC(=O)CCN2CCN(C)CC2)nc2ccccc12`, the result with HL-60 [8], with HL-60 [9], in the test on Nucleic Acid [10], with HL-60 [11], with Nucleic Acid [13] and in the test with Nucleic Acid [5] was Active. The result with HL-60 [15], with HL-60 [17], in the test on Nucleic Acid [19], with Nucleic Acid [20] and with Nucleic Acid [22] was Active. Also, the figures for the ΔTm with Nucleic Acid [1] and in the test on Nucleic Acid [2] were 0.3 °C and 15.5 °C, respectively. Also, the dissociation constant (Kd) at Nucleic Acid [3] was determined as 0.314 µM. The “growth inhibition (GI)” value in the test with HL-60 [12], with HL-60 [14] and with HL-60 [21] was “Active” in each case. Moreover, the IC50 in test [4] was 7.4 µM; with HL-60 [16], 9.6 µM. In addition, the Activity in the test on HL-60 [18] worked out at 1.2 kilobase. For the same compound, the outcome with Nucleic Acid [7] was inactive.
Regarding `CCN(CC)CC(=O)Nc1cc(Cl)ccc1-c1nc(NCCCN(C)C)c2ccccc2n1`, the ΔTm came out at 0.1 °C with Nucleic Acid [1] and 4.5 °C in the test on Nucleic Acid [2].
For the compound `CN(C)CCCNc1nc(-c2ccc(Cl)cc2NC(=O)CCCN2CCN(C)CC2)nc2ccccc12`, the thermal shift (ΔTm) in the test on Nucleic Acid [1] stood at 0.4 °C; in the test with Nucleic Acid [2], 14.7 °C. In addition, the Kd on Nucleic Acid [3] came out at 0.278 µM. Further, inhibition in test [4] was half-maximal at 7.7 µM (IC50). In addition, the result with Nucleic Acid [5] and in the test with Nucleic Acid [19] was Active. Further, the outcome in the test on Nucleic Acid [7] was inactive.
Take `CN(C)CCCNc1nc(-c2ccc(Cl)cc2NC(=O)CCCN2CCCCC2)nc2ccccc12`: the results for the ΔTm with Nucleic Acid [1] and in the test with Nucleic Acid [2] were 0.2 °C and 11.6 °C, respectively.
The like results for `CN(C)CCCNc1nc(-c2ccc(Cl)cc2NC(=O)CN2CCCC2)nc2ccccc12` were, in that order, 0.1 °C and 7.4 °C.
For `CN(C)CCCNc1nc(-c2ccc(Cl)cc2NC(=O)CN2CCCCC2)nc2ccccc12`, the ΔTm in the test with Nucleic Acid [1] was determined as 0.2 °C; in the test on Nucleic Acid [2] it was 5.4 °C.
As for `CN(C)CCCNCC(=O)Nc1cc(Cl)ccc1-c1nc(NCCCN(C)C)c2ccccc2n1`, the values for the ΔTm in the test on Nucleic Acid [1] and in the test on Nucleic Acid [2] were 0.3 °C and 13 °C, respectively. Further, at Nucleic Acid [3], the Kd came to 0.337 µM. Further, the outcome with Nucleic Acid [5] was Active. Besides, the outcome in the test on Nucleic Acid [7] was inactive.
`CCN(CC)CCCNCC(=O)Nc1cc(Cl)ccc1-c1nc(NCCCN(C)C)c2ccccc2n1`: the ΔTm stood at 0.2 °C with Nucleic Acid [1] and 12.3 °C with Nucleic Acid [2].
As to `CN(C)CCCNc1nc(-c2ccc(Cl)cc2NC(=O)CCCN2CCOCC2)nc2ccccc12`, the ΔTm in the test on Nucleic Acid [1] stood at 0.1 °C; in the test with Nucleic Acid [2] it was 9.8 °C. The outcome in the test with Nucleic Acid [5] was Active.
The corresponding values for `CN(C)CCCNc1nc(-c2ccc(Cl)cc2NC(=O)CN2CCOCC2)nc2ccccc12` are 0 °C, 3.9 °C and “Active”.
`CN(C)CCCNc1nc(-c2ccc(Cl)cc2NC(=O)CCN2CCCC2)nc2ccccc12`: the ΔTm was determined as 0.2 °C in the test on Nucleic Acid [1] and 12.8 °C in the test with Nucleic Acid [2].
The corresponding values for `CN(C)CCCNc1nc(-c2ccc(Cl)cc2NC(=O)CNCCN2CCCC2)nc2ccccc12` are 0.3 °C and 10.4 °C.
For the compound `CN(C)CCCNc1nc(-c2ccc(Cl)cc2NC(=O)CCN2CCOCC2)nc2ccccc12`, the ΔTm with Nucleic Acid [1] was 0.1 °C; with Nucleic Acid [2] it was 8.4 °C. For the same compound, in the test on Nucleic Acid [5], the result was Active.
The like results for `CN(C)CCCNc1c2ccccc2nc2c1[nH]c1ccccc12` were, in that order, 5.5 °C, 9.9 °C and “inactive”.
As for `CCN(CC)CCC(=O)Nc1cc(Cl)ccc1-c1nc(NCCCN(C)C)c2ccccc2n1`, the ΔTm is 0.1 °C with Nucleic Acid [1] and 14.4 °C in the test with Nucleic Acid [2].
The like results for `CN(C)CCCNc1nc(-c2ccc(Cl)cc2NC(=O)CNCCN2CCCCC2)nc2ccccc12` were, in that order, 0.2 °C and 9.6 °C.
As for `CN(C)CCCNCCC(=O)Nc1cc(Cl)ccc1-c1nc(NCCCN(C)C)c2ccccc2n1`, in the test on Nucleic Acid [19], the outcome was Active.

Values taken from ChEMBL document CHEMBL2203100, “Disubstituted quinazoline derivatives as a new type of highly selective ligands for telomeric G-quadruplex DNA” (Eur J Med Chem, 2012).
